# Data: ChEMBL document CHEMBL1124004, “Inhibitors of cyclic AMP phosphodiesterase. 3. Synthesis and biological evaluation of pyrido and imidazolyl analogues of 1,2,3,5-tetrahydro-2-oxoimidazo[2,1-b]quinazoline” (J Med Chem, 1988)
# The source made the active and inactive calls. The rule behind the calls is not given here.
# Tests used:
# Phosphodiesterase 3 [1] = target: T1, Phosphodiesterase 3 (Homo sapiens, UniProt Q14432+Q13370); experiment: Inhibition of platelet cAMP phosphodiesterase
# Homo sapiens [2] = organism: Homo sapiens; experiment: Inhibition of ADP induced platelet aggregation; format: functional
# In short: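 Human platelets with ADP as the aggregating stimulus. Each assay was run in triplicate at five inhibitor concentrations. The mean at each concentration was plotted and the IC50 was read graphically.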
# Phosphodiesterase 3 [3] = target: T1, Phosphodiesterase 3; experiment: Inhibition of human platelet cAMP phosphodiesterase at 100 uM
# Homo sapiens [4] = organism: Homo sapiens; experiment: Inhibition of ADP induced platelet aggregation; inactive; format: functional
# Canis familiaris [5] = experiment: Percent maximum increase in cardiac force in anesthetized dogs using isoproterenol as agonist; inactive at all doses up to 1000 ug/kg; format: functional, organism-based; details: Canis lupus familiaris; Heart
# In short: (§1)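 Instrumented, anesthetized dogs. Cardiac force rise from the test agent is expressed as a percent of the maximum cardiac force increase seen in the same animal with isoproterenol as agonist. N = number of experiments.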
# Canis familiaris [6] = organism: Canis familiaris; experiment: Dose at which 50% maximal effect for cardiac force increase in dogs; format: functional; details: Canis lupus familiaris, Heart
# In short: (§2)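 Instrumented, anesthetized dogs. Cardiac force, heart rate and blood pressure response curves were plotted against dose. When n > 1, the mean at each dose level was plotted.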
# Canis familiaris [7] = experiment: Percent maximum increase in cardiac force in anesthetized dogs using isoproterenol as agonist at greater than 5000 nmol/kg; format: functional, Canis lupus familiaris, Heart
# Canis familiaris [8] = organism: Canis familiaris; experiment: Dose at which 50% heart rate increase in dogs; format: functional; details: Canis lupus familiaris; in short: as §2
# Canis familiaris [9] = organism: Canis familiaris; experiment: Dose at which 50% blood pressure decrease in dogs; format: functional; details: Canis lupus familiaris; in short: as §2
# Canis familiaris [10] = experiment: Percent maximum increase in cardiac force in anesthetized dogs using isoproterenol as agonist at 140 nmol/kg; format: functional, Canis lupus familiaris, Heart; in short: as §1
# Canis familiaris [11] = experiment: Percent maximum increase in cardiac force in anesthetized dogs using isoproterenol as agonist at 185 nmol/kg; format: functional, Canis lupus familiaris, Heart; in short: as §1
# Canis familiaris [12] = experiment: Percent maximum increase in cardiac force in anesthetized dogs using isoproterenol as agonist at 75 nmol/kg; format: functional, Canis lupus familiaris, Heart; in short: as §1
# Canis familiaris [13] = experiment: Percent maximum increase in cardiac force in anesthetized dogs using isoproterenol as agonist at 125 nmol/kg; format: functional, Canis lupus familiaris, Heart; in short: as §1
IC50 (Phosphodiesterase 3 [1]) [µM],IC50 (Homo sapiens [2]) [µM],Structure (SMILES),also measured
0.7,23,O=C1CN2Cc3cc(OCCCCCCn4ccnc4)ccc3N=C2N1,
> 100,,CCc1[nH]c(=O)[nH]c1C(=O)c1ccncc1 [PIROXIMONE],inhibition (Phosphodiesterase 3 [3]): 40%
8.8,,O=C1CN2Cc3ccccc3N=C2N1,
2,40,O=C1CN2Cc3cc(OCCn4ccnc4)ccc3N=C2N1,
0.24,,C[C@@H]1C(=O)NC2=Nc3cccc(Cl)c3CN21 [QUAZINONE],
250,,O=C1CN=C(Nc2ccc(-n3ccnc3)cc2)N1,IC50 (Homo sapiens [4]): Not Active; Max CF response (Canis familiaris [5]): inactive
,,Cc1[nH]c(=O)c(C#N)cc1-c1ccncc1 [MILRINONE],ED50 (Canis familiaris [6]): 0.09 µmol/kg; ED50 (Canis familiaris [8]): 0.19 µmol/kg; Max CF response (Canis familiaris [10]): 65%; ED50 (Canis familiaris [9]): 0.59 µmol/kg
30,25,O=C1CN2Cc3ncccc3N=C2N1,
1.5,,O=C1CN2Cc3cc(Cl)ccc3N=C2N1,
0.6,6,O=C1CN2Cc3cc(-n4ccnc4)ccc3N=C2N1,ED50 (Canis familiaris [6]): 0.18 µmol/kg; Max CF response (Canis familiaris [11]): 63%; ED50 (Canis familiaris [8]): 0.22 µmol/kg; ED50 (Canis familiaris [9]): 0.64 µmol/kg
0.15,,O=C1CN2Cc3cc(N4CCCCC4)ccc3N=C2N1,
26,26,O=C1CN2Cc3ccncc3N=C2N1,
0.56,,O=C1CN2Cc3cc(OCc4ccccc4)ccc3N=C2N1,
3.3,,O=C1CN2Cc3cc(O)ccc3N=C2N1,
,,CN(C(=O)CCCOc1ccc2c(c1)CN1CC(=O)NC1=N2)C1CCCCC1 [LIXAZINONE],Max CF response (Canis familiaris [12]): 71%; ED50 (Canis familiaris [6]): 0.02 µmol/kg; ED50 (Canis familiaris [8]): 0.03 µmol/kg; ED50 (Canis familiaris [9]): 0.05 µmol/kg
,,CC1CC(O)=NN=C1c1ccc(-n2ccnc2)cc1 (configuration not stated) [CI-930],ED50 (Canis familiaris [6]): 0.1 µmol/kg; Max CF response (Canis familiaris [13]): 72%; ED50 (Canis familiaris [8]): 0.1 µmol/kg; ED50 (Canis familiaris [9]): 0.1 µmol/kg
0.52,,O=C1CN2Cc3cc(I)ccc3N=C2N1,
0.07,,Cc1c(Br)ccc2c1CN1C(=N2)NC(=O)C1C (configuration not stated),

Structure (SMILES),IC50 (Phosphodiesterase 3 [1]) [µM],IC50 (Homo sapiens [2]) [µM],also measured
O=C1CN2Cc3cnccc3N=C2N1,18,46,ED50 (Canis familiaris [6]): 0.78 µmol/kg; Max CF response (Canis familiaris [7]): 27%; ED50 (Canis familiaris [8]): > 1 µmol/kg; ED50 (Canis familiaris [9]): > 1 µmol/kg
O=C1CN2Cc3cccnc3N=C2N1,330,200,
